From ChEMBL document CHEMBL1142489, “Tetrahydrolipstatin analogues as modulators of endocannabinoid 2-arachidonoylglycerol metabolism” (J Med Chem, 2008) come the findings set out here.

SMILES strings stand for the structures.

The species entered for experiment [1] is Homo sapiens. Put plainly: Selectivity ratio of IC50 for human recombinant DAGLalpha over Ki for human recombinant CB1 receptor.
Experiment [2] in a line: Selectivity ratio of IC50 for human recombinant DAGLalpha over IC50 for african green monkey MAGL.
For experiment [3], the species on record is Homo sapiens. The experiment in a line: Selectivity ratio of IC50 for human recombinant DAGLalpha over Ki for human recombinant CB2 receptor.
The target of experiment [4] is T1, Diacylglycerol lipase-alpha (Homo sapiens, UniProt Q9Y4D2).
T1 sequence (Q9Y4D2 whole entry): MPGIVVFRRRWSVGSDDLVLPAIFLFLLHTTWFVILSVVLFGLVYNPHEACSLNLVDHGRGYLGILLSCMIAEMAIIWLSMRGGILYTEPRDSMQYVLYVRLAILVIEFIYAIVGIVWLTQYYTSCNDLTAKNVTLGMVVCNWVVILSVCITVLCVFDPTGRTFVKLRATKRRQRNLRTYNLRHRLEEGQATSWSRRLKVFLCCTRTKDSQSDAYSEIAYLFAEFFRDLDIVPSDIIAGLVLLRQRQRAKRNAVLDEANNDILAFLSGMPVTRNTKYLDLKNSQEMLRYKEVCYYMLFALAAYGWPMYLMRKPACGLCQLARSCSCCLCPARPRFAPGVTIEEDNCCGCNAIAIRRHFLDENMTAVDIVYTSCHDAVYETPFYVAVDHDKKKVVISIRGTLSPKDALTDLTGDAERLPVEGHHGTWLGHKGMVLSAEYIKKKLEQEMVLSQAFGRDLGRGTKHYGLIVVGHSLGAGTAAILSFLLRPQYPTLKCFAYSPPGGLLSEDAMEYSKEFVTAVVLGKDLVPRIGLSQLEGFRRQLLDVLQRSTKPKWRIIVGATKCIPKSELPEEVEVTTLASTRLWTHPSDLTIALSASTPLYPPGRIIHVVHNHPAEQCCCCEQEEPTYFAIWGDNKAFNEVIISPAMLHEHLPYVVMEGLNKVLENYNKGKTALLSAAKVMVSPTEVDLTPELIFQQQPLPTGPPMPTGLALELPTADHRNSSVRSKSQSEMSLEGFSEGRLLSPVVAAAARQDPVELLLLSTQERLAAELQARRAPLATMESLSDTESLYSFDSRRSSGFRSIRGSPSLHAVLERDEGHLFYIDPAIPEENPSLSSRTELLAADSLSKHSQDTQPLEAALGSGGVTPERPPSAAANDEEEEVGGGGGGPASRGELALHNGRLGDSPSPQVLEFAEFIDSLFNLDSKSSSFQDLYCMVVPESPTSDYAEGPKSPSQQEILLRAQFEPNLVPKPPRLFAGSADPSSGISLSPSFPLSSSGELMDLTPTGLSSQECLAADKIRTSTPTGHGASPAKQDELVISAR
Put plainly: Inhibition of human recombinant DAGL-alpha-mediated sn-1-[14C]oleoyl-2-arachidonoyl-glycerol hydrolysis to 2-AG overexpressed in african green monkey COS7 cell membrane by scintillation counting. The experiment is classed as cell membranes, COS-7.

Experiment [5] in a line: Selectivity ratio of IC50 for human recombinant DAGLalpha over IC50 for rat brain membrane FAAH.
Experiment [6] has as its target Cannabinoid receptor 1 (Homo sapiens, UniProt P21554). Put plainly: Displacement of [3H]CP-55940 from human recombinant CB1 receptor expressed in HEK293 cells by scintillation counting. The experiment is classed as cell-based. Background: Displacement assays read how much labelled ligand stays bound in the presence of the test substance.
The target in experiment [7] is T2, Fatty-acid amide hydrolase 1 (Rattus norvegicus, UniProt P97612).
T2 sequence (P97612 whole entry): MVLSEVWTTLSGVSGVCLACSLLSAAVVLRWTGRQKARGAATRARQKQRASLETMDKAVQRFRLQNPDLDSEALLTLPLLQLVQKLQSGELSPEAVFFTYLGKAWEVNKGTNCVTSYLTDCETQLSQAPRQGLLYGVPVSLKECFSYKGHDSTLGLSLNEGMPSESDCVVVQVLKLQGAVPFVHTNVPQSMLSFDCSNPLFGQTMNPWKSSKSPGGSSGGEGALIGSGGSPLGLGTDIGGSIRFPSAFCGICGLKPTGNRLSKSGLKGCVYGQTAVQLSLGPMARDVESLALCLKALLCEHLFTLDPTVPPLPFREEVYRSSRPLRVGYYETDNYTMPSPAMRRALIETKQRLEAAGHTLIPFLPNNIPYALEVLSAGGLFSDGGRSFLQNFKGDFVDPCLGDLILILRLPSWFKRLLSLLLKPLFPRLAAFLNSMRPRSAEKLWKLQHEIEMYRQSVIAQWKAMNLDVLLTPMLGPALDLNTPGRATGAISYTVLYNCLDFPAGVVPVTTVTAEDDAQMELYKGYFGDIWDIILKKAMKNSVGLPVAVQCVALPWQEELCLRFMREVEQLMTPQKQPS
The experiment in a line: Inhibition of FAAH-mediated [14C]anandamide hydrolysis in rat brain membrane. The experiment is classed as cell membranes. The method, boiled down: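 The mixture was extracted with 2 volumes of CHCl3/CH3OH 1/1. [14C]ethanolamine in the aqueous phase was measured by scintillation counting.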

Experiment [8] in a line: Inhibition of MAGL-mediated [14C]2-arachidonoyl glycerol hydrolysis to [3H]arachidonic acid in african green monkey COS cell cytosolic fraction by scintillation counting. Particulars: in the assay text read “[3H]2-arachidonoyl glycerol” for “[14C]2-arachidonoyl glycerol”. The experiment is classed as cell-based, Chlorocebus aethiops. In outline:
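The 10000g cytosolic fraction of COS-7 cells, taken as the MAGL source, was incubated with 2-[3H]arachidonoylglycerol (1.0 mCi/mmol, 25 µM) in 50 mM Tris-HCl, pH 7.0, for 20 min at 37 °C. Products were separated by TLC. [3H]arachidonic acid was quantified by scintillation counting as the measure of activity.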

Experiment [9] has as its target Cannabinoid receptor 2 (Homo sapiens, UniProt P34972). The experiment in a line: Displacement of [3H]CP-55940 from human recombinant CB2 receptor expressed in HEK293 cells by scintillation counting. The experiment is classed as cell-based.
Experiment [10] in a line: Inhibition of ionomycin-induced stimulation of 2-AG biosynthesis in mouse N18TG2 cells at 1 uM. The experiment is classed as functional. In outline:
(§1)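 Confluent mouse N18TG2 neuroblastoma cells attached to dishes were incubated for 20 min at 37 °C in medium containing 3 µM ionomycin, with vehicle or test compound. The reaction was stopped with ice-cold methanol and lipids were extracted three times with CHCl₃. Lyophilized lipids were assayed for 2-AG by isotope-dilution LC-MS. Values are % change in 2-AG levels versus vehicle (means ± SEM, N = 3).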

Experiment [11] is described as follows: Inhibition of ionomycin-induced stimulation of 2-AG biosynthesis in mouse N18TG2 cells at 0.3 uM. The experiment is classed as functional. The method, boiled down: as §1

Sequence of Cannabinoid receptor 1 (P21554 whole entry): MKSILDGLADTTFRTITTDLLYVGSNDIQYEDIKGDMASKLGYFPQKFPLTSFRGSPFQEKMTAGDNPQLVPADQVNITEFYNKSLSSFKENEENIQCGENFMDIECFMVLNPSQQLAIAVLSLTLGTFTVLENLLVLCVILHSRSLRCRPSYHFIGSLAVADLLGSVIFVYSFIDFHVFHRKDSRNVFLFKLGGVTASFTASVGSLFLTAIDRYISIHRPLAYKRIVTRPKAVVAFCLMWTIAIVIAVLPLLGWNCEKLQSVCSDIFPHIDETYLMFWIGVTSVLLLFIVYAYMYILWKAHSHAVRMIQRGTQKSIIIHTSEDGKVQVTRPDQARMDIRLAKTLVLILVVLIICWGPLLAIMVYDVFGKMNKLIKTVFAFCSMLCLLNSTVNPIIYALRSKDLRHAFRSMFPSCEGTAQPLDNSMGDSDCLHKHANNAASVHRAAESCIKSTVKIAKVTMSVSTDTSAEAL
Sequence of Cannabinoid receptor 2 (P34972 whole entry): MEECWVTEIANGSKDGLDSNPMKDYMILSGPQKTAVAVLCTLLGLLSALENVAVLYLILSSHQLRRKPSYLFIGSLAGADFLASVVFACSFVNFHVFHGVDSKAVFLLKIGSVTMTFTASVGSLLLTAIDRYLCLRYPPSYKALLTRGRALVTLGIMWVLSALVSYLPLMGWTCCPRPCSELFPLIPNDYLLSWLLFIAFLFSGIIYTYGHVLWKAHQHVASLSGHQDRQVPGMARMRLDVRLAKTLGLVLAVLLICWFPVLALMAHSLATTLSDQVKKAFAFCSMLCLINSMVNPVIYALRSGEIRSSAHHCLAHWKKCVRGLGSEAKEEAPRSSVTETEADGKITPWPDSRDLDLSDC

By IC50 is commonly meant the midpoint of a concentration-inhibition curve. As usually defined, the Ki is a dissociation constant, usually derived from enzyme kinetics or from competition with a known ligand. On to `CCCCCCCCCCC[C@@H](C[C@@H]1OC(=O)[C@H]1CCCCCC)OC(=O)[C@H](C)NC=O`, for which the Ratio in experiment [1] and in experiment [3] was 23 in each case. Besides, the Ratio IC50 in experiment [2] and in experiment [5] was 23 throughout. The IC50 in experiment [4] is 0.043 µM; in [7], above 50 µM; in [8], 1 µM. Besides, the Ki in [6] is 3.1 µM; in experiment [9], above 10 µM.
For the molecule `CCCCCCCCCCC[C@@H](C[C@@H]1OC(=O)[C@H]1CCCCCC)OC(=O)[C@H](Cc1ccccc1)NC=O`, the IC50 in experiment [4] was 25 µM; in [7], above 50 µM; in experiment [8] it was above 10 µM.
`CCCCCCCCCCC[C@@H](C[C@@H]1OC(=O)[C@H]1CCCCCC)OC(=O)[C@@H](NC(C)=O)C(C)C`: the Ratio in experiment [1] and in experiment [3] was 15 in each case. In addition, the Ratio IC50 in experiment [2] and in experiment [5] was 15 each time. Further, the IC50 in [4] was 0.46 µM; in [7], above 50 µM; in experiment [8] it was above 10 µM. For the same molecule, the values for the Ki in experiment [6] and in [9] were 8.4 µM and above 10 µM, respectively.
With `CCCCCCCCCCC[C@@H](C[C@@H]1OC(=O)[C@H]1CCCCCC)OC(=O)[C@@H](NC=O)C(C)C`, the Ratio in experiment [1] and in [3] was 23 throughout. Also, the Ratio IC50 in [2] and in [5] was 23 each time. Also, the IC50 in experiment [4] is 0.035 µM; in experiment [7] it was above 50 µM; in experiment [8], above 10 µM. Also, the Ki in experiment [6] was 5.7 µM; in [9], above 10 µM.
Turning to `CCCCCCCCCCC[C@@H](C[C@@H]1OC(=O)[C@H]1CCCCCC)OC(=O)[C@@H](CC(C)C)NC(=O)OCc1ccccc1`, the results for the IC50 in experiment [4], in experiment [7] and in experiment [8] were above 25 µM, above 50 µM and above 10 µM, respectively.
For the molecule `CCCCCCCCCCC[C@@H](C[C@@H]1OC(=O)[C@H]1CCCCCC)OC(=O)CCNC=O`, the values for the IC50 in experiment [4], in [7] and in [8] were 0.6 µM, above 50 µM and 0.4 µM, respectively. Besides, the Ki was determined as 1.9 µM in experiment [6] and 6.4 µM in experiment [9].
Regarding `CCCCCCCCCCC[C@@H](C[C@@H]1OC(=O)[C@H]1CCCCCC)OC(=O)CCC(C)C`, the IC50 in [4] was above 25 µM; in experiment [7], 10.4 µM; in [8], above 10 µM.
In the case of `CCCCCCCCCCC[C@@H](C[C@@H]1OC(=O)[C@H]1CCCCCC)OC(=O)[C@@H]1CCC(=O)N1`, the Ratio in experiment [1] and in experiment [3] was 15 each time. The Ratio IC50 in experiment [2] and in [5] was 15 in each case. Besides, the IC50 in [4] is 0.1 µM; in experiment [7], above 50 µM; in experiment [8], 3.5 µM. In addition, the Ki was 2.6 µM in [6] and above 10 µM in experiment [9].
Consider `CCCCCCCCCCC[C@@H](C[C@@H]1OC(=O)[C@H]1CCCCCC)OC(=O)[C@@H](N)Cc1ccccc1`, for which the IC50 in experiment [4] is 25 µM; in experiment [7], above 50 µM; in experiment [8], above 10 µM.
Turning to `CCCCCCCCCCC[C@H](O)C[C@@H]1OC(=O)[C@H]1CCCCCC`, the IC50 in experiment [4] is 25 µM; in experiment [7], above 50 µM; in experiment [8], above 10 µM.
Broadly, the inhibition is the change of the read-out against control, counted positive when it falls. As for `CCCCCCCCCCC[C@@H](C[C@@H]1OC(=O)[C@H]1CCCCCC)OC(=O)[C@H](CC(C)C)NC=O` [ORLISTAT], the figures for the Ki in experiment [6] and in [9] were 2.5 µM and above 10 µM, respectively. The molecule also showed an inhibition at 1 µM in experiment [10] of 79.8%. In experiment [8], this molecule yielded an IC50 above 10 µM.
Consider `CCCCCCCCCCC[C@@H](C[C@@H]1OC(=O)[C@H]1CCCCCC)OC(=O)[C@H](Cc1ccccc1)NC(=O)OCc1ccccc1`, for which the IC50 in experiment [4] is above 25 µM; in [7] it was above 50 µM; in experiment [8], above 10 µM.
For `CCCCCCCCCCC[C@@H](C[C@@H]1OC(=O)[C@H]1CCCCCC)OC(=O)[C@H](CC(C)C)NC(=O)OC(C)(C)C`, the values for the IC50 in [4], in experiment [7] and in experiment [8] were above 25 µM, above 50 µM and above 10 µM, respectively.
Turning to `CCCCCCCCCCC[C@@H](C[C@@H]1OC(=O)[C@H]1CCCCCC)OC(=O)CNC(C)=O`, the IC50 in [4] was 0.8 µM; in [7], above 50 µM; in [8], 1.7 µM. For the same molecule, the Ki in experiment [6] is 2.3 µM; in experiment [9], above 10 µM.
Consider `CCCCCCCCCCC[C@@H](C[C@@H]1OC(=O)[C@H]1CCCCCC)OC(=O)[C@H](CC(C)C)NC(=O)OCc1ccccc1`, for which the IC50 is above 25 µM in experiment [4], above 50 µM in experiment [7] and above 10 µM in experiment [8].
As for `CCCCCCCCCCC[C@@H](C[C@@H]1OC(=O)[C@H]1CCCCCC)OC(=O)[C@@H](NC=O)[C@@H](C)CC`, the Ratio in [1] and in experiment [3] was 23 throughout. Also, the Ratio IC50 in experiment [2] and in experiment [5] was 23 throughout. The same molecule displayed an inhibition at 0.3 µM in experiment [11] of 57.3%. Moreover, the IC50 was 0.016 µM in [4], above 50 µM in experiment [7] and above 10 µM in experiment [8]. In addition, the Ki is 6 µM in experiment [6] and above 10 µM in experiment [9].
Consider `CCCCCCCCCCC[C@@H](C[C@@H]1OC(=O)[C@H]1CCCCCC)OC(=O)[C@@H]1CCCN1C=O`, for which the IC50 is 1.1 µM in experiment [4], 3.4 µM in experiment [7] and above 10 µM in experiment [8]. For the same molecule, the Ki in experiment [6] worked out at 1.7 µM; in experiment [9], 7.4 µM.
`CCCCCCCCCCC[C@@H](C[C@@H]1OC(=O)[C@H]1CCCCCC)OC(=O)[C@@H](CC(C)C)NC=O` returned an IC50 in experiment [8] above 10 µM.
On to `CCCCCCCCCCC[C@@H](C[C@@H]1OC(=O)[C@H]1CCCCCC)OC(=O)CNC(=O)OCc1ccccc1`, for which the figures for the IC50 in experiment [4], in experiment [7] and in experiment [8] were above 25 µM, above 50 µM and above 10 µM, respectively.
For `CCCCCCCCCCC[C@@H](C[C@@H]1OC(=O)[C@H]1CCCCCC)OC(=O)[C@@H](N)CC(C)C` the same measures were above 25 µM, above 50 µM and above 10 µM.
In the case of `CCCCCCCCCCC[C@@H](C[C@@H]1OC(=O)[C@H]1CCCCCC)OC(=O)[C@@H](NC(C)=O)[C@@H](C)CC`, the Ratio in experiment [1] and in experiment [3] was 15 each time. The Ratio IC50 in experiment [2] and in [5] was 15 in each case. In addition, the IC50 was 0.43 µM in experiment [4], 6.6 µM in experiment [7] and above 10 µM in [8]. Besides, the figures for the Ki in [6] and in experiment [9] were 8.6 µM and above 10 µM, respectively.
